Active and inactive are the calls of the source. The rule behind the calls is not given here.

The test system of data set [1] is Rattus norvegicus. In words: Chronic antiinflammatory activity against adjuvant-induced arthritis in po dosed rat assessed as decrease in volume of paw administered for 9 days starting 14 days after adjuvant injection and continued until day 22 by therapeutic test. In kind it is functional. The method, boiled down:
(§1)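 Adjuvant arthritis was induced in groups of six rats by injecting Mycobacterium butyricum in mineral oil into the left hind foot pad. Oral dosing ran from day 14 to day 22 (nine doses). Injected-paw volume was measured by mercury displacement, and a decrease of ≥0.5 ml counted as a therapeutic effect. ED50 was derived by probit analysis of responder counts. The maximum screening dose was 100 mg/kg.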

In data set [2] the test system is Rattus norvegicus. Kind of data set: Ulcerogenicity in po dosed 24-hrs starved Charles-River rat assessed as lesions on stomach administered as single dose measured after 18 hrs. In kind it is toxicity, organism-based. The following applies: in vivo. The method, boiled down:
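Male Charles River rats were starved 24 h and given a single oral dose. After 18 h they were killed by ether inhalation and their stomachs examined for lesions (erosion or ulcer). UD50, the dose producing lesions in 50% of rats, was derived by probit analysis.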

In data set [3] the test system is Rattus norvegicus. In words: Chronic antiinflammatory activity against adjuvant-induced arthritis in rat assessed as decrease in volume of paw at 10 mg/kg, po administered for 9 days starting 14 days after adjuvant injection and continued until day 22 by therapeutic test. In kind it is functional, organism-based. Set-up: dose 10 mg/kg. Put shortly: as §1
Data set [4] is filed under the species Rattus norvegicus. Kind of data set: Ratio of ED50 for ulcerogenicity in 24-hrs starved Charles-River rat to ED50 for chronic antiinflammatory activity against adjuvant-induced arthritis in rat. The method, boiled down: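 Ratio of ulcerogenic UD50 to therapeutic ED50. UD50: single oral dose in 24 h-starved male Charles River rats, stomach lesions scored at 18 h. Therapeutic ED50: adjuvant-arthritic rats dosed orally days 14–22, with a ≥0.5 ml decrease in paw volume as the response. Both values were derived by probit analysis.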

The subject of data set [5] is Rattus norvegicus. Kind of data set: Chronic antiinflammatory activity against adjuvant-induced arthritis in rat assessed as decrease in volume of paw at 100 mg/kg, po administered for 9 days starting 14 days after adjuvant injection and continued until day 22 by therapeutic test. Further details: dose 100 mg/kg. The data set is classed as functional, organism-based. Put shortly:
as §1

Data set [6] has as its system Rattus norvegicus. In words: Ratio of ED50 for acute antiinflammatory activity against carrageenan-induced paw edema in rat to ED50 for chronic antiinflammatory activity against adjuvant-induced arthritis in rat.
For data set [7], the system named is Rattus norvegicus. In words: Acute antiinflammatory activity in po dosed rat assessed as inhibition of carrageenan-induced paw edema. In kind it is functional.
Data set [8] relates to Rattus norvegicus. Kind of data set: Chronic antiinflammatory activity against adjuvant-induced arthritis in rat assessed as decrease in volume of paw at 25 mg/kg, po administered for 9 days starting 14 days after adjuvant injection and continued until day 22 by therapeutic test. The data set is classed as functional, organism-based. Set-up: dose 25 mg/kg. The method, boiled down: as §1

The term ED50 denotes the midpoint of the dose-response relation. Regarding `CCCC1(CC(=O)O)CCCc2c1[nH]c1ccccc21` (stereo not drawn), in the data set on Rattus norvegicus [1], the ED50 was 20 mg/kg.

Regarding `CCc1cccc2c3c([nH]c12)C(C)(CC(=O)O)CC3` (stereo not drawn), in the data set with Rattus norvegicus [1], the ED50 is greater than 50 mg/kg.

`CCCCC1C(=O)N(c2ccccc2)N(c2ccccc2)C1=O` [PHENYLBUTAZONE]: the results for the 50% effective dose (ED50) in the data set with Rattus norvegicus [1] and in the data set with Rattus norvegicus [2] were 5.4 mg/kg and 100 mg/kg, respectively.

With `CCc1cccc2c3c([nH]c12)C(C)(CC(=O)O)CCCC3` (stereo not drawn), in the data set on Rattus norvegicus [3], the outcome was inactive.

`CCC1(CC(=O)O)CCc2c1[nH]c1ccccc21` (stereo not drawn): the ED50 in the data set with Rattus norvegicus [1] amounted to 100 mg/kg.

In the case of `COc1ccc2cc([C@H](C)C(=O)O)ccc2c1` [NAPROXEN], the results for the ED50 with Rattus norvegicus [1] and with Rattus norvegicus [2] were 2.1 mg/kg and 28 mg/kg, respectively. In addition, in the data set filed under Rattus norvegicus [4], the “Ratio ED50” value turned out to be 13.

Regarding `O=C(O)C1CCc2c([nH]c3ccccc23)C1` (stereo not drawn), in the data set with Rattus norvegicus [5], the outcome was inactive.

For the compound `CC1(CC(=O)O)CCCc2c1[nH]c1ccccc21` (stereo not drawn), the outcome in the data set with Rattus norvegicus [5] was inactive.

In the case of `CCCc1cccc2c3c([nH]c12)C(CC)(CC(=O)O)CCC3` (stereo not drawn), the Ratio in the data set with Rattus norvegicus [6] amounted to 10. Further, the ED50 is 1.1 mg/kg with Rattus norvegicus [1], 24 mg/kg with Rattus norvegicus [2] and 10.5 mg/kg in the data set on Rattus norvegicus [7]. Moreover, in the data set listed under Rattus norvegicus [4], the “Ratio ED50” value is 24.

In the case of `COc1ccc2c(c1)c(CC(=O)O)c(C)n2C(=O)c1ccc(Cl)cc1` [INDOMETHACIN], the ED50 in the data set on Rattus norvegicus [1] worked out at 0.2 mg/kg.

Turning to `COc1ccc2[nH]c3c(c2c1)CCC(C(=O)O)C3` (stereo not drawn), the ED50 in the data set with Rattus norvegicus [1] worked out at 20 mg/kg; in the data set on Rattus norvegicus [7] it was 12.7 mg/kg.

Turning to `CCC1(CC(=O)O)CCCc2c1[nH]c1ccc(OC)cc21` (stereo not drawn), in the data set on Rattus norvegicus [8], the result was inactive.

For the compound `CCCC1(CC(=O)O)OCCc2c1[nH]c1ccccc21` (stereo not drawn) [PRODOLIC ACID], the ED50 was 9 mg/kg in the data set with Rattus norvegicus [1], 678 mg/kg in the data set on Rattus norvegicus [2] and 89.9 mg/kg with Rattus norvegicus [7]. The “Ratio ED50” value in the data set listed under Rattus norvegicus [4] stood at 75.

Take `CCc1cccc2c3c([nH]c12)C(CC)(CC(=O)O)CCC3` (stereo not drawn): the ED50 with Rattus norvegicus [1] is 1.9 mg/kg.

In the case of `CCc1cccc2c3c([nH]c12)C(CC)(CC(=O)O)OCC3` (stereo not drawn) [ETODOLAC], the ED50 in the data set on Rattus norvegicus [1] amounted to 0.7 mg/kg; with Rattus norvegicus [2], 60 mg/kg; in the data set on Rattus norvegicus [7], 10.2 mg/kg. Also, the “Ratio ED50” value in the data set filed under Rattus norvegicus [4] is given as 85.

In the case of `CCc1cccc2c3c([nH]c12)C(CC)(CC(=O)O)CC3` (stereo not drawn), the ED50 with Rattus norvegicus [1] was 6.2 mg/kg.

For `CCc1cccc2c3c([nH]c12)C(CC)(CC(=O)O)CCCC3` (stereo not drawn), in the data set on Rattus norvegicus [1], the ED50 was greater than 50 mg/kg.

Regarding `O=C(O)CC1CCCc2c1[nH]c1ccccc21` (stereo not drawn), the outcome with Rattus norvegicus [5] was inactive.

For the compound `O=C(O)C1CCc2c([nH]c3ccc(Cl)cc23)C1` (stereo not drawn), the results for the 50% effective dose (ED50) in the data set on Rattus norvegicus [1] and in the data set with Rattus norvegicus [7] were 21.3 mg/kg and 10.2 mg/kg, respectively.

Turning to `CCC1(CC(=O)O)CCCc2c1[nH]c1ccccc21` (stereo not drawn), the ED50 with Rattus norvegicus [1] stood at 3.3 mg/kg.

Take `CC1(CC(=O)O)CCc2c1[nH]c1ccccc21` (stereo not drawn): the result with Rattus norvegicus [8] was inactive.

Take `CCC1(CC(=O)O)CCCc2c1[nH]c1c(C(C)C)cccc21` (stereo not drawn): the ED50 with Rattus norvegicus [1] was found to be 5.4 mg/kg.

Regarding `CCCCc1cccc2c3c([nH]c12)C(CC)(CC(=O)O)CCC3` (stereo not drawn), in the data set with Rattus norvegicus [1], the 50% effective dose (ED50) was 4.2 mg/kg.

The values above are taken from ChEMBL document CHEMBL3272070, “Cycloalkanoindoles. 1. Syntheses and antiinflammatory actions of some acidic tetrahydrocarbazoles, cyclopentindoles, and cycloheptindoles” (J Med Chem, 1976).
